Reference: PubChem BioAssay AID588831 (Broad Institute, 2011)
Calls of active or inactive are those of the source.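 Rule for the calls: active = compounds lowering dye-labelled HDL uptake whose fitted half-maximal concentration is at most double the top tested dose; inconclusive = flat fit with moderate inhibition, or an unreliable curve fit; inactive = the rest.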

Biological target: Scavenger receptor class B member 1 (Mus musculus) (UniProt Q61009)
Experiment: reversibility of SR-BI HDL uptake inhibition, dose response, mechanism study for SR-BI HDL uptake inhibitor project, ldlA[mSR-BI] CHO cells, fluorescence, dry powder (AID 588831)
Conditions: DiI-HDL uptake after washout
In short: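 Assay system: ldlA[mSR-BI] CHO cells, LDL-receptor-deficient, overexpressing mouse SR-BI | Schedule: 2 h compound pretreatment at 37 °C, 3 h DiI-HDL uptake | Signal: DiI fluorescence, bottom read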

Chain of Scavenger receptor class B member 1 (Mus musculus) (Q61009 whole entry, looked up): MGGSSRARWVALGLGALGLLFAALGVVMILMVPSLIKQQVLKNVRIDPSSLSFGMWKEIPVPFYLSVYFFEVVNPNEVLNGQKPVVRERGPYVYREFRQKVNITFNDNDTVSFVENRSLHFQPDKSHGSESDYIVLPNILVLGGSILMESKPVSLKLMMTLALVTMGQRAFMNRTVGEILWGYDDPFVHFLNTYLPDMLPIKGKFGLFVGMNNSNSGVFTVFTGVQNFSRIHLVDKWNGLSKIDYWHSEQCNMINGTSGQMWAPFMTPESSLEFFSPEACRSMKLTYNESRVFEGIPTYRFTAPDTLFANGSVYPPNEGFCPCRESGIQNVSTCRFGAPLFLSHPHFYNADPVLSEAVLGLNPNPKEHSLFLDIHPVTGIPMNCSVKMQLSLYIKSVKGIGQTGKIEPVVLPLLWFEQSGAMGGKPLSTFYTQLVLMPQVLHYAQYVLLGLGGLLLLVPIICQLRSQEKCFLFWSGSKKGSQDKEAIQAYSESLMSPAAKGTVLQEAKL

SMILES	AC50	activity change, negative = inhibition (at 35 µM (top of the series))
CCCCCCC1CCC/C1=N\NC(N)=S (stereo not drawn)	0.987 nM	–
C[C@H](C(=O)NC1CCCC1)N(C(=O)Cn1nnc(-c2ccc3c(c2)OCO3)n1)C1CCCCC1	–	inactive
COCC(=O)N1CCc2cc(-c3csc(NC(=O)c4cc(OC)cc(OC)c4)n3)ccc21	315 nM	–
